Experimental data published in ChEMBL document CHEMBL1123629, “Resolution, absolute configuration, and cholinergic enantioselectivity of (-)- and (+)-c-2-methyl-r-5-[(dimethylamino)methyl]-1,3-oxathiolane t-3-oxide methiodide and related sulfones” (1987).

System: not listed separately
Test: Eudismic ratio was determined in frog rectus abdominis
Type: functional, Rectus abdominis muscle

SMILES | Eudismic ratio
C[C@H]1O[C@@H](C[N+](C)(C)C)CS1(=O)=O.[I-] | 12

System: not listed separately
Test: Nicotinic activity on frog rectus abdominis
Type: functional, Rectus abdominis muscle

SMILES | ED50
C[C@H]1O[C@@H](C[N+](C)(C)C)CS1(=O)=O.[I-] | 0.033 nM
C[C@H]1O[C@@H](C[N+](C)(C)C)C[S+]1[O-].[I-] (mixture of isomers) | 2300 nM
C[C@H]1O[C@H](C[N+](C)(C)C)C[S+]1[O-].[I-] (mixture of isomers) | 2100 nM
C[C@@H]1O[C@H](C[N+](C)(C)C)C[C@H]1O (racemic) [MUSCARINE] | > 500
C[N+](C)(C)CCOC(N)=O.[Cl-] [CARBACHOL] | 5100 nM

System: not listed separately
Test: Eudismic ratio was determined in guinea pig ileum
Type: functional

SMILES | Eudismic ratio
C[C@H]1O[C@@H](C[N+](C)(C)C)CS1(=O)=O.[I-] | 1

System: not listed separately
Test: Equipotent molar ratio(EPMR) between the ED50 of compound and ED50 of carbachol calculated on frog rectus abdominis
Type: functional, Rectus abdominis muscle
In short: (§1)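 ED50 for test agonist and for carbachol (reference) were obtained by regressing the angular transform of fractional contractile effect against log agonist concentration. Potency is expressed as the equipotent molar ratio, ED50 test/ED50 carbachol. Values below 1 indicate greater potency than carbachol.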

SMILES | EPMR
C[C@H]1O[C@@H](C[N+](C)(C)C)CS1(=O)=O.[I-] | 6.5
C[C@@H]1O[C@H](C[N+](C)(C)C)CS1(=O)=O.[I-] | 76
C[C@H]1O[C@@H](C[N+](C)(C)C)C[S+]1[O-].[I-] (mixture of isomers) | 45
C[C@H]1O[C@H](C[N+](C)(C)C)C[S+]1[O-].[I-] (mixture of isomers) | 41
C[C@@H]1O[C@H](C[N+](C)(C)C)CS1(=O)=O.[I-] (racemic) | 15
C[C@@H]1O[C@H](C[N+](C)(C)C)C[C@H]1O (racemic) [MUSCARINE] | >95
C[N+](C)(C)CCOC(N)=O.[Cl-] [CARBACHOL] | 1

System: not listed separately
Test: Muscarinic selectivity is reported as the ED50 ratio (ED50 Nicotinic / ED50 Muscarinic)
Type: functional
In short: (§2)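 Selectivity is computed from nicotinic (frog rectus abdominis) and muscarinic (guinea pig ileum) data as ED50(N)/ED50(M) and as EPMR(N)/EPMR(M). Each ED50 comes from regressing the angular transform of fractional effect on log agonist concentration, with carbachol as the reference.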

SMILES | Selectivity
C[C@H]1O[C@@H](C[N+](C)(C)C)CS1(=O)=O.[I-] | 2.1
C[C@@H]1O[C@H](C[N+](C)(C)C)CS1(=O)=O | 24
C[C@@H]1O[C@H](C[N+](C)(C)C)CS1(=O)=O (racemic) | 3

Organism: Cavia porcellus
Test: Muscarinic activity on guinea pig ileum
Type: functional

SMILES | ED50 [nM]
C[C@@H]1O[C@H](C[N+](C)(C)C)CS1(=O)=O.[I-] | 0.000158
C[C@H]1O[C@@H](C[N+](C)(C)C)C[S+]1[O-].[I-] (mixture of isomers) | 12.2
C[C@H]1O[C@H](C[N+](C)(C)C)C[S+]1[O-].[I-] (mixture of isomers) | 19.6
C[C@@H]1O[C@H](C[N+](C)(C)C)CS1(=O)=O.[I-] (racemic) | 0.000264
C[C@@H]1O[C@H](C[N+](C)(C)C)C[C@H]1O (racemic) [MUSCARINE] | 79.4
C[N+](C)(C)CCOC(N)=O.[Cl-] [CARBACHOL] | 94

System: not listed separately
Test: Muscarinic selectivity is reported as the EPMR ratio (EPMR Nicotinic/ EPMR Muscarinic)
Type: functional
In short: as §2

SMILES | Selectivity
C[C@H]1O[C@@H](C[N+](C)(C)C)CS1(=O)=O.[I-] | 0.04
C[C@@H]1O[C@H](C[N+](C)(C)C)CS1(=O)=O | 0.5
C[C@@H]1O[C@H](C[N+](C)(C)C)CS1(=O)=O (racemic) | 0.05

System: not listed separately
Test: Equipotent molar ratio(EPMR) between the ED50 of compound and ED50 of carbachol calculated on guinea pig ileum
Type: functional
In short: as §1

SMILES | EPMR
C[C@H]1O[C@@H](C[N+](C)(C)C)CS1(=O)=O.[I-] | 170
C[C@@H]1O[C@H](C[N+](C)(C)C)CS1(=O)=O.[I-] | 168
C[C@H]1O[C@@H](C[N+](C)(C)C)C[S+]1[O-].[I-] (mixture of isomers) | 1.3
C[C@H]1O[C@H](C[N+](C)(C)C)C[S+]1[O-].[I-] (mixture of isomers) | 209
C[C@@H]1O[C@H](C[N+](C)(C)C)CS1(=O)=O.[I-] (racemic) | 281
C[C@@H]1O[C@H](C[N+](C)(C)C)C[C@H]1O (racemic) [MUSCARINE] | 0.8
C[N+](C)(C)CCOC(N)=O.[Cl-] [CARBACHOL] | 1
